In ChEMBL document CHEMBL3817796, “Discovery of Novel 15-Lipoxygenase Activators To Shift the Human Arachidonic Acid Metabolic Network toward Inflammation Resolution” (J Med Chem, 2016):
Active and inactive are the calls of the source. The calls are words filed in the database; no cut-off is given here.

Columns and labels:
[1] = target: T1, Prostaglandin G/H synthase 2 (Homo sapiens) (UniProt P35354); assay: Activation of COX2 (unknown origin) assessed as PGG2 to PGH2 conversion by measuring N,N,N',N'-tetramethyl-p-phenylenediamine oxidation at 100 uM by spectrophotometry
T1 sequence (whole entry): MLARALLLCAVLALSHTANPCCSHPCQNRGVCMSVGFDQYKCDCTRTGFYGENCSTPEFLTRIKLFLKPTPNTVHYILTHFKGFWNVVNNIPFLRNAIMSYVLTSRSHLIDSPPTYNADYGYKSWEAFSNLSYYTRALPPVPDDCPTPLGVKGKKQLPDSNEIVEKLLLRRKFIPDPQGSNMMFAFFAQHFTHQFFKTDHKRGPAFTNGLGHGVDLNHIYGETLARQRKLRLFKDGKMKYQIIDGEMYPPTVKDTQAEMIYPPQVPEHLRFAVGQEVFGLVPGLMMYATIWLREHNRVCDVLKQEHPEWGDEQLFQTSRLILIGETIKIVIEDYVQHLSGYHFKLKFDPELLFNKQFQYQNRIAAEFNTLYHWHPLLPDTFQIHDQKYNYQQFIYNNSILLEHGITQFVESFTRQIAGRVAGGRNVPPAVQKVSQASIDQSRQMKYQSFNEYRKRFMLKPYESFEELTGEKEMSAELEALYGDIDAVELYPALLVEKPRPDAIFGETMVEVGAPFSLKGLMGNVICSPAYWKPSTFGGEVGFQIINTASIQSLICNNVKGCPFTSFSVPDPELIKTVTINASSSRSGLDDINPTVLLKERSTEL

[2] = target: T2, Leukotriene A-4 hydrolase (Homo sapiens) (UniProt P09960); assay: Activation of LTA4H hydrolase activity (unknown origin) assessed as LTB4 formation at 100 uM by enzyme linked immunosorbent assay
T2 sequence (whole entry): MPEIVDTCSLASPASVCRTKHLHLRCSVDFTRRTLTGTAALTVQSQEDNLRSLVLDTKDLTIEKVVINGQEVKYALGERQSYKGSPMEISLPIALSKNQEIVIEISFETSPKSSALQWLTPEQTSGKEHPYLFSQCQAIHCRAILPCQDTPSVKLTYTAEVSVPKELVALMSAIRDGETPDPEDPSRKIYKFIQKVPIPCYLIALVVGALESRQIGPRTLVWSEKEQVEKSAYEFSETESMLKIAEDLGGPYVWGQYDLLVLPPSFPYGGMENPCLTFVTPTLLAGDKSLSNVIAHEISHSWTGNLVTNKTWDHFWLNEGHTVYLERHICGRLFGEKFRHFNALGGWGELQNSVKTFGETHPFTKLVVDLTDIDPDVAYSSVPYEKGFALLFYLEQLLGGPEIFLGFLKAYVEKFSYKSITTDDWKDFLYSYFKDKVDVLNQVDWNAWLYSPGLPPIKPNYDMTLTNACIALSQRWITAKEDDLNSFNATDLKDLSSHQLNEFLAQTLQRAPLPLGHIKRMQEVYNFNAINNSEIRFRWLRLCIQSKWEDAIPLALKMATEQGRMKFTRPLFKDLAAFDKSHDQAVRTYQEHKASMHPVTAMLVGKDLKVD
Outline: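 LTA4H hydrolase activity read as LTB4 formation by ELISA. Compound handled as in the 15-LOX assay.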

[3] = target: T3, Polyunsaturated fatty acid lipoxygenase ALOX15 (Homo sapiens) (UniProt P16050); assay: Activation of 15-LOX in human PMN assessed as 12-HETE production at 6.2 to 40 uM pre-incubated for 15 mins before A23187, Ca2+ and Mg2+ stimulation for 1 hr by LC-MS method
T3 sequence (whole entry): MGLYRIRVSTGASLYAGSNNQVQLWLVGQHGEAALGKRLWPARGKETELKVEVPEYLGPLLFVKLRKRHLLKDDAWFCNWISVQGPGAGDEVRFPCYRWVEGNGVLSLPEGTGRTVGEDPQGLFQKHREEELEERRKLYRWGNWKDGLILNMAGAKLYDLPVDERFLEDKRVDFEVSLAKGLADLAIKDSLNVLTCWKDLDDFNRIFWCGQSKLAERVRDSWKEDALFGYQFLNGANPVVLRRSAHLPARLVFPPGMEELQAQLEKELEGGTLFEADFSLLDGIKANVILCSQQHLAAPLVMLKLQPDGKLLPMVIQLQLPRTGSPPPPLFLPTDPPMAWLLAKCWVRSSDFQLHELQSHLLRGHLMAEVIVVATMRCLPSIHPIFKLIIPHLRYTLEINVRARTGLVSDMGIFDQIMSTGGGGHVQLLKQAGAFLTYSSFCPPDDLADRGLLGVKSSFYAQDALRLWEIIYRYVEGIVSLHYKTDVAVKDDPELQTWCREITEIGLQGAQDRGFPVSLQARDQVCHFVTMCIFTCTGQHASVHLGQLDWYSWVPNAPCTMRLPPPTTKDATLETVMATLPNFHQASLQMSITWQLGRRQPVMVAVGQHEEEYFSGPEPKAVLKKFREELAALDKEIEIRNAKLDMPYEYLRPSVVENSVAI
Outline: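 PMNs preincubated 15 min at 37 °C with compound or vehicle, then stimulated 1 h at 37 °C with 10 μM A23187 plus 2 mM Ca2+ and 2 mM Mg2+. Reactions stopped with cold methanol. Eicosanoids quantified by LC-MS.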

Blood = assay: Reduction in TXB2 in production in human whole blood at 100 uM pre-incubated for 20 mins before stimulation with LPS and A23187 for 120 mins by LC-MS/MS method; format: functional; parameters: scale not given: the % may be the effect or the level left
Outline: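 Human blood preincubated 20 min at 37 °C with DMSO vehicle or compound in DMSO. LPS added at 100 μg/mL for 24 h at 37 °C, then A23187 at 20 μg/mL final. Samples frozen in liquid nitrogen at time points, lysed by freeze–thaw, with PGB2 internal standard. Analysed by C18 LC-MRM MS, negative ion. Change = control-normalized concentration minus 1, ×100%; 120 min value from AUC.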

SMILES: CN1CCN(CC(=O)N2N=C3/C(=C/c4ccccc4)CCCC3C2c2ccccc2)CC1 (centres undefined)
- Activity [1]: < 5%
- Activity [2]: < 5%
- Activity [3]: Active
- Activity (Blood): 27%
